Source: PubChem BioAssay
SUMO1-SIM PPI: modulators of SUMO1 protein-protein interactions, primary screen, biochemical, uHTS; SUMO1 binding to a labelled peptide, TR-FRET, 1 h; inhibition, % at 20 µM; actives 0.33% (n = 360,000); in the data active = inhibition above about 37%
FAS-TE inh: FAS thioesterase domain inhibitors, primary screen, biochemical, fluorescence intensity, uHTS. recombinant FAS-TE, OMFH fluorogenic substrate, fluorescence endpoint. inhibition, % at 15 µM. AID 602261, 2012. Fatty acid synthase (Homo sapiens), P49327. actives 0.67% (n = 360,000);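 active = compounds whose normalised, plate-corrected inhibition of enzyme fluorescence in the single-dose primary screen is 50% or more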;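 note: 0% = DMSO with enzyme and 100% = substrate without enzyme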
Target sequence (P49327 whole entry, looked up, the tested form may be a part): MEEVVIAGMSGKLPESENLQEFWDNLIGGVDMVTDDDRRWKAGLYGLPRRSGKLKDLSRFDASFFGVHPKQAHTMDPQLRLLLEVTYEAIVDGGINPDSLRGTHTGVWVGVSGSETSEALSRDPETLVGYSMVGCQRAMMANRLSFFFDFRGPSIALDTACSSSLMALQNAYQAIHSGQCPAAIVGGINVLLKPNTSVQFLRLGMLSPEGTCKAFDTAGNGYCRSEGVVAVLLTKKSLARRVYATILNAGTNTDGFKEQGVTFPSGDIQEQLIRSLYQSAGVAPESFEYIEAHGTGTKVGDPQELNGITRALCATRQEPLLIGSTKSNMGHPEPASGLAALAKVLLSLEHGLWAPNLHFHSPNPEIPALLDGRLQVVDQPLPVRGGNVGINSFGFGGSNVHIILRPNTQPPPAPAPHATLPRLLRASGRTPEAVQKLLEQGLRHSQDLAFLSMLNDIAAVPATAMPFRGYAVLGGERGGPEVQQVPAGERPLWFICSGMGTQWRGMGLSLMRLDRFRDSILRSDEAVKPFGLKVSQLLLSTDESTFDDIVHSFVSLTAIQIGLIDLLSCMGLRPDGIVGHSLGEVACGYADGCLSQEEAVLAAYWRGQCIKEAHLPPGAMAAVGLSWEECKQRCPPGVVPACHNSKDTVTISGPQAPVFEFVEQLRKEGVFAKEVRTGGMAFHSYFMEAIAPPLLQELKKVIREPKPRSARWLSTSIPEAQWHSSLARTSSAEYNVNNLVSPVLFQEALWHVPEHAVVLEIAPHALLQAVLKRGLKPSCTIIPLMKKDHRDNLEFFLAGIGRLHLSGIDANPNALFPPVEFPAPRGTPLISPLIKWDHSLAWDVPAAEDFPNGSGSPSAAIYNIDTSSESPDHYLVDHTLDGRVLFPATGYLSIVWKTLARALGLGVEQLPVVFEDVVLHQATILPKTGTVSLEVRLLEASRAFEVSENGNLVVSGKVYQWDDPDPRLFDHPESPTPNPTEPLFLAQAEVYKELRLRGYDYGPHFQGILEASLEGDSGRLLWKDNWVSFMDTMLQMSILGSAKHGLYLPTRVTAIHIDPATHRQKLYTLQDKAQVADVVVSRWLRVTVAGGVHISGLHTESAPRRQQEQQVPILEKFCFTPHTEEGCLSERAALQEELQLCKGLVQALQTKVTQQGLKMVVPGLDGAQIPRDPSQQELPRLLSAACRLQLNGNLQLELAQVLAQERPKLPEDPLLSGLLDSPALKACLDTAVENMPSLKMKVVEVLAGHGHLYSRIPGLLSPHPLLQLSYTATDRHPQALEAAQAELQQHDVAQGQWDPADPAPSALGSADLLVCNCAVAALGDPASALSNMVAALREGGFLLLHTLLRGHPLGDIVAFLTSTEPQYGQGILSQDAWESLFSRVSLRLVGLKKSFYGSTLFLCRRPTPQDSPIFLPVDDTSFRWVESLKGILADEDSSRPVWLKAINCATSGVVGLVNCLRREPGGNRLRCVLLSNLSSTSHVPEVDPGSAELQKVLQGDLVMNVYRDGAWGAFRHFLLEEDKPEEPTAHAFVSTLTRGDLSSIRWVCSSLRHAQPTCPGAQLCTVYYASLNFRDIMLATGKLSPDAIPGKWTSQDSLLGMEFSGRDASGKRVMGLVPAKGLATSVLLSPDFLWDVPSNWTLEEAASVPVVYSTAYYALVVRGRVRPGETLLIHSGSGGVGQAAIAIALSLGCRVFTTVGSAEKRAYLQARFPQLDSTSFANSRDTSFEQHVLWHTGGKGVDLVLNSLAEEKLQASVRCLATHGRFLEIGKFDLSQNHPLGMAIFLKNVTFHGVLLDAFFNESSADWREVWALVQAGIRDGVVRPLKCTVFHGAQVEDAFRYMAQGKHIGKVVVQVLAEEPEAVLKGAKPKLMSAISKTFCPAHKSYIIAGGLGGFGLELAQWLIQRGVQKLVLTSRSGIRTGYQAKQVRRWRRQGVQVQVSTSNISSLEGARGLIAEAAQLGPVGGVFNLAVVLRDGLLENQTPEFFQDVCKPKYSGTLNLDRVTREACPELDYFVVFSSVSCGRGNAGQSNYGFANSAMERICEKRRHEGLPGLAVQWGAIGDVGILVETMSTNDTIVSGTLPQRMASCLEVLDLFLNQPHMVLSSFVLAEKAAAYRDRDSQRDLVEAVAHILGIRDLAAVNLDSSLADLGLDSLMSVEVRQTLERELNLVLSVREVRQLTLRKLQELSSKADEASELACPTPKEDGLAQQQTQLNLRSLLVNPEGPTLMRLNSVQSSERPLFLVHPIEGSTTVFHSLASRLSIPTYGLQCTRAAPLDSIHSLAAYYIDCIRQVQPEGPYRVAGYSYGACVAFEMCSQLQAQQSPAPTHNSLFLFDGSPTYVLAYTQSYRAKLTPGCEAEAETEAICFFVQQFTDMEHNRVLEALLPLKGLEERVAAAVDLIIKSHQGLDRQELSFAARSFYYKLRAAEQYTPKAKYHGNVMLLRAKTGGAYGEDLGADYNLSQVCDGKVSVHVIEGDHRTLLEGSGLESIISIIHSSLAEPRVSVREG
LMPTP inh: LMPTP phosphatase inhibitors, primary screen, biochemical, fluorescence intensity, uHTS. inhibition, % at 20 µM. Low molecular weight phosphotyrosine protein phosphatase (Homo sapiens), P24666. recombinant LMPTP-A, OMFP fluorogenic substrate. actives 0.22% (n = 360,000). AID 651560, 2012;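 active = compounds that cut the enzyme signal by at least half of the control window in the single-dose screen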;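 note: plate controls were DMSO wells with enzyme plus substrate for no effect and substrate without enzyme for full effect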
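Assay system: LMPTP-A enzyme. Input: 0.625 nM LMPTP-A final. Probe or stimulus: 400 µM OMFP. Compound dosing: single 20 µM dose. Schedule: 50 min dark incubation at room temperature. Detection: fluorescence intensity of OMFP turnover product. Read-out: percent inhibition versus substrate-only and uninhibited controls. Benchmarks: no-enzyme low control, uninhibited high control.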
STEP inh: STEP phosphatase inhibitors, primary screen, biochemical, fluorescence intensity, uHTS. recombinant STEP, OMFP fluorogenic substrate. actives 0.25% (n = 360,000). AID 588621, 2011. Tyrosine-protein phosphatase non-receptor type 5 (Homo sapiens), P54829. inhibition, % at 20 µM;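 active = inhibition at 20 µM, scaled per plate between control wells, above about 37%, limit read from the data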;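 note: 0% = DMSO with enzyme and substrate and 100% = substrate only without enzyme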
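material = STEP tyrosine phosphatase | reagent = fluorogenic phosphatase substrate OMFP at 25 µM final | doses = single compound dose of 20 µM, 1% DMSO final | schedule = 20 min reaction, room temperature, in the dark | measured by = fluorescence, 480/540 nm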
Scp1 inh: Scp-1 phosphatase inhibitors, primary screen, biochemical, colorimetric, uHTS | Carboxy-terminal domain RNA polymerase II polypeptide A small phosphatase 1 (Homo … | Recombinant Scp1, phosphopeptide, malachite green phosphate absorbance | inhibition, % at 20 µM | actives 0.88% (n = 340,000);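 active = inhibition above about 50% at 20 µM, limit read from the data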;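 note: plate controls were DMSO wells with enzyme for no effect and wells lacking enzyme for full effect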
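System: SCP-1 catalytic domain; Reagent: Phospho 17-mer peptide substrate; Doses: one concentration, 20 µM, with 1.0% DMSO; Incubation: 45 min room-temperature reaction, 5 min colour, 30 min stabiliser; Signal: Phosphate-binding colour reagent, absorbance read at 630 nm.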
Scp-1 conf: Scp-1 phosphatase inhibitors, retest, confirmation, biochemical, colorimetric, single concentration; shares compounds with Scp1 inh; recombinant SCP-1 catalytic domain, phosphate release, malachite green absorbance; inhibition, % at 20 µM; actives 61% (n = 2,500);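 note: plate controls were DMSO with enzyme for no effect and buffer wells lacking enzyme for full effect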
Scp-1 MG ctr: colorimetric readout interference by compounds, confirmation, artefact control for Scp-1 inhibitor project, biochemical, single concentration | shares compounds with Scp1 inh | Colorimetric interference counterscreen, malachite green absorbance 630 nm | apparent inhibition (interference), % at 20 µM | 2,500 tested, under 10 active;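 note: compounds added after enzyme reaction finished so only phosphate colour detection is probed; plate controls were DMSO wells with completed Scp-1 reaction for no effect and substrate wells lacking enzyme for full effect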
Scp-1 Tm shift: Scp-1 binding by thermal shift, confirmation, orthogonal assay for Scp-1 inhibitor project, biophysical, differential scanning fluorimetry. shares compounds with Scp1 inh. Recombinant SCP1, Sypro Orange thermal shift Tm. thermal shift relative to vanadate control, % at 40 µM. actives 25% (n = 1,500). AID 540329, 2011;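 active = substances whose mean melting-temperature shift, as a percentage of the reference inhibitor's shift, reaches about 5.3%, limit read from the data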;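 note: 0% = Tm of DMSO wells and 100% = Tm with sodium orthovanadate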
* hit, by the source's call; / = not tested or not shown. The list is not random: actives were taken first. Their share in the collection is about 1.9%.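 Rule for the calls, unless noted: active = inhibition of at least 30% at 20 µM; inactive = the rest.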

SMILES | SUMO1-SIM PPI | FAS-TE inh | LMPTP inh | STEP inh | Scp1 inh | Scp-1 conf | Scp-1 MG ctr | others
O=C(c1ccc(N2CCCC2)c([N+](=O)[O-])c1)N1CCN(S(=O)(=O)c2ccc(Cl)cc2)CC1 | -17 | 28 | 4 | 3 | 0 | / | /
CCOc1ccc(C(=O)CC(NCc2cccs2)C(=O)O)cc1 (configuration not stated) | -3 | -3 | -1 | 2 | -3 | / | /
COCCCNC(=S)NC1CC2CCC(C1)N2Cc1ccccc1 (configuration not stated) | 0 | -3 | 1 | 3 | 1 | / | /
CN1C(=O)[C@@](O)(c2cn(C)c3ccccc23)c2cc(Br)ccc21 | 2 | / | 0 | / | / | / | /
COc1ccccc1Cc1c(C(C)(C)C)nc2c3ccccc3ccn12 | 1 | 0 | 1 | -1 | / | / | /
OC(c1ccc(Cl)c(Cl)c1)c1ncc(-c2ccccc2F)[nH]1 (configuration not stated) | 0 | 23 | -1 | -2 | / | / | /
C[C@H](CO)N1C[C@H](C)[C@@H](CN(C)S(=O)(=O)c2ccc(F)cc2)Oc2ccc(NC(=O)Nc3ccc4c(c3)OCO4)cc2C1=O | 11 | 10 | 0 | 1 | 53* | 7 | -11
COc1ccc(Cn2c(-c3ccco3)nc3oc4cc(OC)ccc4c(=O)c3c2=O)cc1 | 16 | -20 | 33 | 9 | 79* | 68* | -10 | Scp-1 Tm shift=-2
CCC(=O)Nc1ccc(NC(=S)NC(=O)/C=C/c2ccccc2)cc1 | 2 | -2 | -1 | 12 | 67* | -4 | -16
COc1ccc(Cl)cc1Cn1c(C)c(C(=O)NCc2ccc(F)cc2)sc1=O | 4 | 25 | 2 | 2 | / | / | /
CCC(=O)Nc1c(C#N)c2nc3ccccc3nc2n1-c1ccc(C)cc1 | -14 | -3 | 0 | 2 | -2 | / | /
Cc1cc(/C=C(\C#N)C(=O)NCc2ccccc2)c(C)[nH]1 | -20 | -8 | -2 | 0 | / | / | /
CCOc1ccc(/C=C2\SC(=S)N(CCC(=O)Nc3ccccc3C(=O)O)C2=O)cc1 | 8 | 33 | 3 | 3 | 64* | 44* | -18 | Scp-1 Tm shift=18*
Cc1ccc2oc(-c3ccc(NC(=O)c4ccncc4)cc3O)nc2c1 | -5 | 0 | 4 | -1 | 5 | / | /
COc1ccc(NC(=O)N(C)C[C@H]2Oc3c(NC(=O)c4ccncc4)cccc3C(=O)N([C@H](C)CO)C[C@@H]2C)cc1 | 1 | -12 | 0 | -4 | 61* | 7 | -14
CCCN(C)C[C@H]1OCc2cnnn2CCCC(=O)N([C@H](C)CO)C[C@@H]1C | -2 | -5 | 0 | 0 | / | / | /
COc1ccc2c(c1)c(=O)oc1c(C)c(OCc3ccc(C(=O)O)cc3)ccc12 | 45* | 7 | 58* | 41* | 93* | 58* | -10 | Scp-1 Tm shift=-12
Cc1ccccc1CNC(=O)C(=O)NCC1OCCCN1S(=O)(=O)c1cccs1 (configuration not stated) | 0 | 0 | -1 | -1 | 1 | / | /
COc1ccc(CNC(=O)C[C@@H]2C=C[C@@H](NS(=O)(=O)c3cccc(OC)c3)[C@@H](CO)O2)cc1 | 6 | / | -1 | / | / | / | /
N#C/C(=C\c1ccc[nH]1)C(=O)Nc1ccccc1[N+](=O)[O-] | 25 | -2 | 32 | -1 | 55* | 64* | -7 | Scp-1 Tm shift=5.3*
O=C(N/N=C/c1ccc(-c2cccc([N+](=O)[O-])c2)o1)c1ccccc1O | -3 | 4 | 14 | 9 | 74* | 77* | -10 | Scp-1 Tm shift=9.2*
OC(c1ccc(F)cc1)c1ncc(-c2ccc3ccccc3c2)[nH]1 (configuration not stated) | -16 | 5 | 0 | 1 | / | / | /
CCCCOCCCNC(=O)C[C@@H]1C[C@@]2(C(=O)OC)CC(C)(C)CC=C2N(Cc2cccc3ccccc23)C1=O | 1 | / | 2 | / | / | / | /
O=C1COc2ccc(C(=O)COC(=O)/C=C/c3ccco3)cc2N1 | -13 | -1 | 16 | 8 | 59* | 57* | -10 | Scp-1 Tm shift=-14
CN1CCN(S(=O)(=O)c2cccc(C(=O)Oc3ccc(C(C)(C)C)cc3)c2)CC1 | 0 | -32 | -4 | 0 | 0 | / | /
SMILES | SUMO1-SIM PPI | FAS-TE inh | LMPTP inh | STEP inh | Scp1 inh | Scp-1 conf | Scp-1 MG ctr | others
Cc1c(N2C(=O)c3ccc(Br)cc3C2=O)c(=O)n(-c2ccccc2)n1C | -7 | -4 | 0 | -6 | -5 | / | /
CO[C@@H]1CN(C)C(=O)c2ccc(NS(=O)(=O)c3c(C)noc3C)cc2OC[C@@H](C)NC[C@@H]1C | 11 | / | 0 | / | / | / | /
COc1ccc(-c2csc(NC(=O)CSc3nc(C)cs3)n2)cc1 | 4 | 23 | -3 | 2 | -14 | / | /
C=CCn1c(SCC(=O)NCC2CCCO2)nc2scc(-c3ccco3)c2c1=O (configuration not stated) | 5 | 2 | 1 | -3 | -4 | / | /
C=CCC[C@H](CCCCC)OC(=O)/C=C/[C@@H](O)[C@H](O)C[C@H](O)CC=C | 5 | -1 | 0 | / | / | / | /
CCc1ccc(NC(=O)C(=O)N/N=C(\C)CC(=O)NCc2ccc(Cl)cc2)cc1 | -1 | 0 | 0 | -2 | 80* | -3 | -10
Cc1ccccc1NC(=O)Cn1nnc(C(=O)NCc2ccco2)c1N | -1 | 6 | -2 | 4 | -3 | / | /
Cn1c(NC(=O)CCc2ccccc2)cc(=O)n(C)c1=O | 7 | -5 | -1 | -1 | 7 | -21 | -16
O=C(CN1C(=O)c2ccccc2C1=O)Nc1ccc(N2CCOCC2)cc1 | -1 | -7 | 0 | -3 | -6 | / | /
Cc1ccc(S(=O)(=O)Nc2ccccc2OC(C(=O)OC(C)(C)C)C(=O)OC(C)(C)C)cc1 | 1 | / | 3 | / | / | / | /
COc1ccc(S(=O)(=O)N(C)C[C@H]2Oc3c(NC(=O)Nc4c(C)noc4C)cccc3C(=O)N([C@@H](C)CO)C[C@H]2C)cc1 | 0 | -6 | -2 | 0 | 56* | 1 | -16
C[C@H](CO)N1C[C@H](C)[C@@H](CN(C)S(=O)(=O)c2ccccc2)Oc2ccc(NC(=O)Nc3ccccc3)cc2C1=O | 3 | 6 | 0 | -2 | 59* | 5 | -5
O=C1NN(c2ccccc2)C(=O)/C1=C/c1ccc(-c2ccc(C(=O)O)cc2)o1 | 5 | -3 | 5 | 10 | 77* | 58* | -18 | Scp-1 Tm shift=15*
